Experimental data collected from several papers.
Protocols differ between the studies behind these lines.
Target: Receptor-interacting serine/threonine-protein kinase 4 (RIPK4, Homo sapiens, UniProt P57078)
Residues used in one study (P57078 1-832): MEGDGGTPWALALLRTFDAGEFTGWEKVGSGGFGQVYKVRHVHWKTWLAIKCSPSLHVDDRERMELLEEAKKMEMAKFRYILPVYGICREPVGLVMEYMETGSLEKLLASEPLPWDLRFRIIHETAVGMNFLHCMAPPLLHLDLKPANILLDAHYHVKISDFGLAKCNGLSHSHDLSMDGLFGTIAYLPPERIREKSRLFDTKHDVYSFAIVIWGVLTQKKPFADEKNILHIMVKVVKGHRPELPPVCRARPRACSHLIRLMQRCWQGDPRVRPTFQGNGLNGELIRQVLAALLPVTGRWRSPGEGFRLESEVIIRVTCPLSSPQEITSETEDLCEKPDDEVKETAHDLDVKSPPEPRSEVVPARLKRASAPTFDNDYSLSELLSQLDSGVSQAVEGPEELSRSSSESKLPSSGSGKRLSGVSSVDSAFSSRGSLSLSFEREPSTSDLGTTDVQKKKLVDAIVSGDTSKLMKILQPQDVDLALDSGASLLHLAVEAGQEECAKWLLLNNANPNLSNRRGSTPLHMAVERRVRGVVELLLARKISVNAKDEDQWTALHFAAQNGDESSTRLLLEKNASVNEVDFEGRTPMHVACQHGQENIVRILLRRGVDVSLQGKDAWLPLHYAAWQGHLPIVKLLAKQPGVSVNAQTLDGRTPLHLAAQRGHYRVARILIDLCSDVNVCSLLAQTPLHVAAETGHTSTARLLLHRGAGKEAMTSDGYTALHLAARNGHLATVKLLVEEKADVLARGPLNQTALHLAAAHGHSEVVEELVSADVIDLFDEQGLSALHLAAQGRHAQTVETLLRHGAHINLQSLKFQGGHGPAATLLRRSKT

For CS(=O)(=O)N1CCCC(NC(=O)[C@H](CCC2CCCCC2)NC(=O)c2ccc(CNc3ncnc4c3nnn4-c3ccccc3)cc2)C1 (stereo partly drawn), the remaining binding was 100% (cell-free assay; competition with immobilised ligand; 0.1 µM).
The remaining binding of CN(C)c1nccc(-c2cnc3ncccn23)n1 is reported as 71% (binding; 1 µM).
For CC1=C(C#N)[C@@H](c2ccc3[nH]nc(C)c3c2)C(C#N)=C(c2ccc(Cl)cc2)N1, the remaining binding was 71.8% (cell-free assay; competition with immobilised ligand; 1 µM).
For C[C@@H](c1ccc(-n2cnc3c(N)ncnc32)cc1)N1CCc2nn(C)c(Cc3ccccc3)c2C1=O, the remaining binding was 40% (binding; competition with immobilised ligand; 0.1 µM).
O=C(NCC1CCOCC1)c1n[nH]cc1NC(=O)c1c(F)cccc1F has a remaining binding of 70% (binding; competition with immobilised ligand; 1 µM).
O=C(NCCCN1CCOCC1)c1ccc(Nc2nccc(-c3cc4ccccc4s3)n2)cc1 has a remaining binding of 47% (binding; competition with immobilised ligand; 1 µM).
For COc1cnc(Nc2cccc(S(N)(=O)=O)c2)nc1N1CCN(c2ccccc2)C(=O)C1, the remaining binding was 86% (binding; competition with immobilised ligand; 1 µM).
The remaining binding of C=CC(=O)N1CCC(C(=O)NCC(=O)N2CCN(c3nc(-c4cnc(N)nc4C(F)F)nc(N4CCOCC4)n3)CC2)CC1 is reported as 76% (binding; competition with immobilised ligand; 1 µM).
With CNC(=O)[C@@H]1CC[C@@H](n2c(-c3ccc4cnccc4c3)nc3ccc(C(=O)NCc4cccc(C(N)=O)c4)cc32)C1 the remaining binding was 65% (binding; competition with immobilised ligand; 1 µM).
With CC(=O)c1c(NS(C)(=O)=O)c2cc(-c3ccc(Cl)cc3)c(-c3ccc(Cl)cc3Cl)nc2n(C)c1=O the remaining binding was 61% (cell-free assay; competition with immobilised ligand; 1 µM).
N[C@H]1CCN(c2nccc(-c3cnn4ncccc34)n2)C1 gave a remaining binding of 100% (binding; 1 µM).
The remaining binding of Cc1c(NC(=O)c2cc(C(N)=O)nc3cc(F)ccc23)c(C(F)(F)F)nn1Cc1ccc(C#N)cc1 is reported as 92% (cell-free assay; competition with immobilised ligand; 1 µM).
O=C(c1ccc(Nc2ncc(Cl)c(-c3ccc(Cl)s3)n2)cc1)N1CCC(N2CCCC2)CC1 has a remaining binding of 8% (binding; competition with immobilised ligand; 1 µM).
Cc1cnn2ncc(-c3ccnc(N(C)C)n3)c2c1 gave a remaining binding of 80% (binding; 1 µM).
For CN1CCN(c2cnc3c(C4CCN(C(=O)c5ccc(OC(F)(F)F)cc5N)CC4)ncnc3c2)CC1, the remaining binding was 100% (cell-free assay; competition with immobilised ligand; 1 µM).
The remaining binding of F[C@@H]1CCN(c2nccc(-c3cnn4ncccc34)n2)C1 is reported as 100% (binding; 1 µM).
For O=C(c1ccc(Nc2nccc(-c3cc4ccccc4s3)n2)cc1)N1CCC(N2CCCC2)CC1, the remaining binding was 30% (binding; competition with immobilised ligand; 1 µM).
The remaining binding of CN(C)c1nccc(-c2cnn3ncccc23)n1 is reported as 97% (binding; 1 µM).
CN(c1ccnc(CNc2nc(Nc3ccc4c(c3)CC(=O)N4)ncc2C(F)(F)F)n1)S(C)(=O)=O gave a remaining binding of 6% (cell-free assay; competition with immobilised ligand; 1 µM).
With C[C@H]1CCN(c2nccc(-c3cnn4ncccc34)n2)C1 the remaining binding was 81% (binding; 1 µM).
The remaining binding of FC(F)(F)Oc1cccc(-c2cnc3ccc(-c4ccncc4)nn23)c1 is reported as 69% (binding; competition with immobilised ligand; 5 µM).
